Measured values from ChEMBL document CHEMBL3102805, “Truncated Orexin Peptides: Structure-Activity Relationship Studies” (ACS Med Chem Lett, 2013).
Where a SMILES comes first, the peptide text is derived from it.

How the values were obtained:
[1] = target: T1, Orexin receptor type 2 (Homo sapiens, UniProt O43614); assay: Agonist activity at human OX2 receptor overexpressed in CHO-RD-HGA16 cells assessed as calcium mobilization after 15 mins by fluorescence assay; type: functional, cell-based
T1 sequence (O43614 whole entry): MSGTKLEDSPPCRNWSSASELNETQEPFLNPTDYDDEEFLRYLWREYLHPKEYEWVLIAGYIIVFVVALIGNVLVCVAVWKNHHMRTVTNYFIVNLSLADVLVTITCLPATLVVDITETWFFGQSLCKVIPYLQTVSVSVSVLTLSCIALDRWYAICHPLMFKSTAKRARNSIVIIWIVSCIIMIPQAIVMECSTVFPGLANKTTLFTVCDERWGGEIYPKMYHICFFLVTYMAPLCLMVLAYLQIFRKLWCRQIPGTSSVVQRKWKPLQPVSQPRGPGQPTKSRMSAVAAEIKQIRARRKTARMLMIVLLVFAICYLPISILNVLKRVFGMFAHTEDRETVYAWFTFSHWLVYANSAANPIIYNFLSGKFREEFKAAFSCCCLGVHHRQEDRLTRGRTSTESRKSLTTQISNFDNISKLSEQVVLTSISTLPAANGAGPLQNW

[2] = target: T2, Orexin/Hypocretin receptor type 1 (Homo sapiens, UniProt O43613); assay: Agonist activity at human OX1 receptor overexpressed in CHO-RD-HGA16 cells assessed as calcium mobilization after 15 mins by fluorescence assay; type: functional, cell-based
T2 sequence (O43613 whole entry): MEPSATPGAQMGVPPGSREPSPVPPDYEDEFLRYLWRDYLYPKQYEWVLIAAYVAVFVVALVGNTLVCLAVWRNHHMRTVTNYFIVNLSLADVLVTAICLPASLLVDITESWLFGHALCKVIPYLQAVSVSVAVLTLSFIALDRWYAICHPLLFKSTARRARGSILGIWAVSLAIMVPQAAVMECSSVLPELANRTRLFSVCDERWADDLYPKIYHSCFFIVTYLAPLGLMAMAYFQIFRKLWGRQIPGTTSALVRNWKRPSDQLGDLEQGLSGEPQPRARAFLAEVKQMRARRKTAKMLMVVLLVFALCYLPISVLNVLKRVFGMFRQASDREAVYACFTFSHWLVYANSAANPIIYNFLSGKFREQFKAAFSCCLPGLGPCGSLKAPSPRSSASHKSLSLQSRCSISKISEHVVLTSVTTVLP
How it was run: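 EC50 from 8-point half-log concentration-response curves. Values are means of at least three independent experiments in duplicate, with SEM, or means of two independent duplicate experiments.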

[3] = species on record: Homo sapiens; assay: Selectivity ratio of EC50 for human OX2 receptor to EC50 for human OX1 receptor

Structure (SMILES) | EC50 [1] [nM] | EC50 [2] [nM] | Ratio EC50 [3]
CC[C@H](C)[C@H](NC(=O)CNC(=O)[C@H](C)NC(=O)[C@H](C)NC(=O)[C@@H](Cc1cnc[nH]1)NC(=O)[C@H](CC(N)=O)NC(=O)CNC(=O)[C@H](C)NC(=O)CNC(=O)[C@H](Cc1cnc[nH]1)NC(=O)[C@H](CC(C)C)NC(=O)[C@H](CC(C)C)NC(=O)[C@H](CCC(=O)O)NC(=O)[C@@H](N)Cc1ccc(O)cc1)C(=O)N[C@@H](CC(C)C)C(=O)N[C@H](C(=O)N[C@@H](CC(C)C)C(N)=O)[C@@H](C)O | 1760 | 5700 | 0.3
CC[C@H](C)[C@H](NC(=O)CNC(=O)[C@H](C)NC(=O)[C@@H](C)NC(=O)[C@H](Cc1cnc[nH]1)NC(=O)[C@H](CC(N)=O)NC(=O)CNC(=O)[C@H](C)NC(=O)CNC(=O)[C@H](Cc1cnc[nH]1)NC(=O)[C@H](CC(C)C)NC(=O)[C@H](CC(C)C)NC(=O)[C@H](CCC(=O)O)NC(=O)[C@@H](N)Cc1ccc(O)cc1)C(=O)N[C@@H](CC(C)C)C(=O)N[C@H](C(=O)N[C@@H](CC(C)C)C(N)=O)[C@@H](C)O | 1250 | 1900 | 0.7
CC[C@H](C)[C@H](NC(=O)CNC(=O)[C@H](C)NC(=O)[C@H](C)NC(=O)[C@H](Cc1cnc[nH]1)NC(=O)[C@H](CC(N)=O)NC(=O)CNC(=O)[C@H](C)NC(=O)CNC(=O)[C@H](Cc1cnc[nH]1)NC(=O)[C@H](CC(C)C)NC(=O)[C@H](CC(C)C)NC(=O)[C@H](CCC(=O)O)NC(=O)[C@H](N)Cc1ccc(O)cc1)C(=O)N[C@@H](CC(C)C)C(=O)N[C@H](C(=O)N[C@@H](CC(C)C)C(N)=O)[C@@H](C)O | 3220 | 1360 | 2.4
CC[C@H](C)[C@H](NC(=O)CNC(=O)[C@H](C)NC(=O)[C@H](C)NC(=O)[C@H](Cc1cnc[nH]1)NC(=O)[C@H](CC(N)=O)NC(=O)CNC(=O)[C@H](C)NC(=O)CNC(=O)[C@H](Cc1cnc[nH]1)NC(=O)[C@H](CC(C)C)NC(=O)[C@H](CC(C)C)NC(=O)[C@@H](CCC(=O)O)NC(=O)[C@@H](N)Cc1ccc(O)cc1)C(=O)N[C@@H](CC(C)C)C(=O)N[C@H](C(=O)N[C@@H](CC(C)C)C(N)=O)[C@@H](C)O | 2140 | 739 | 2.9
CC[C@H](C)[C@H](NC(=O)CNC(=O)[C@H](C)NC(=O)[C@H](C)NC(=O)[C@H](Cc1cnc[nH]1)NC(=O)[C@H](CC(N)=O)NC(=O)CNC(=O)[C@H](C)NC(=O)CNC(=O)[C@H](Cc1cnc[nH]1)NC(=O)[C@H](CC(C)C)NC(=O)[C@@H](CC(C)C)NC(=O)[C@H](CCC(=O)O)NC(=O)[C@@H](N)Cc1ccc(O)cc1)C(=O)N[C@@H](CC(C)C)C(=O)N[C@H](C(=O)N[C@@H](CC(C)C)C(N)=O)[C@@H](C)O | 263 | 526 | 0.5
CC[C@H](C)[C@H](NC(=O)CNC(=O)[C@H](C)NC(=O)[C@H](C)NC(=O)[C@H](Cc1cnc[nH]1)NC(=O)[C@H](CC(N)=O)NC(=O)CNC(=O)[C@H](C)NC(=O)CNC(=O)[C@H](Cc1cnc[nH]1)NC(=O)[C@@H](CC(C)C)NC(=O)[C@H](CC(C)C)NC(=O)[C@H](CCC(=O)O)NC(=O)[C@@H](N)Cc1ccc(O)cc1)C(=O)N[C@@H](CC(C)C)C(=O)N[C@H](C(=O)N[C@@H](CC(C)C)C(N)=O)[C@@H](C)O | 156 | 535 | 0.3
CC[C@H](C)[C@H](NC(=O)CNC(=O)[C@H](C)NC(=O)[C@H](C)NC(=O)[C@H](Cc1c[nH]cn1)NC(=O)[C@H](CC(N)=O)NC(=O)CNC(=O)[C@H](C)NC(=O)CNC(=O)[C@H](Cc1c[nH]cn1)NC(=O)[C@H](CC(C)C)NC(=O)[C@H](CC(C)C)NC(=O)[C@H](CCC(=O)O)NC(=O)[C@@H](N)Cc1ccc(O)cc1)C(=O)N[C@@H](CC(C)C)C(=O)N[C@H](C(=O)N[C@@H](CC(C)C)C(N)=O)[C@@H](C)O |  |  | 23
CC[C@H](C)[C@H](NC(=O)CNC(=O)[C@H](C)NC(=O)[C@H](C)NC(=O)[C@H](Cc1c[nH]cn1)NC(=O)[C@H](CC(N)=O)NC(=O)CNC(=O)[C@H](C)NC(=O)CNC(=O)[C@H](Cc1c[nH]cn1)NC(=O)[C@H](CC(C)C)NC(=O)[C@@H](N)CC(C)C)C(=O)N[C@@H](CC(C)C)C(=O)N[C@H](C(=O)N[C@@H](CC(C)C)C(N)=O)[C@@H](C)O (H-LLHGAGNHAAGILTL-NH2) | 947 | 1380 | 0.7
CC[C@H](C)[C@H](NC(=O)CNC(=O)[C@H](C)NC(=O)[C@H](C)NC(=O)[C@H](Cc1cnc[nH]1)NC(=O)[C@H](CC(N)=O)NC(=O)CNC(=O)[C@H](C)NC(=O)CNC(=O)[C@H](Cc1cnc[nH]1)NC(=O)[C@H](CC(C)C)NC(=O)[C@H](CC(C)C)NC(=O)[C@H](CCC(=O)O)NC(=O)[C@H](Cc1ccc(O)cc1)NC(=O)[C@H](CC(C)C)NC(=O)[C@@H](N)CCCNC(=N)N)C(=O)N[C@@H](CC(C)C)C(=O)N[C@H](C(=O)N[C@@H](CC(C)C)C(N)=O)[C@@H](C)O (H-RLYELLHGAGNHAAGILTL-NH2) | 976 | 64 | 
CC[C@H](C)[C@H](NC(=O)CNC(=O)[C@H](C)NC(=O)[C@H](C)NC(=O)[C@H](Cc1c[nH]cn1)NC(=O)[C@H](CC(N)=O)NC(=O)CNC(=O)[C@H](C)NC(=O)CNC(=O)[C@H](Cc1c[nH]cn1)NC(=O)[C@H](CC(C)C)NC(=O)[C@H](CC(C)C)NC(=O)[C@H](CCC(=O)O)NC(=O)[C@H](Cc1ccc(O)cc1)NC(=O)[C@H](CC(C)C)NC(=O)[C@@H](N)CCCN=C(N)N)C(=O)N[C@@H](CC(C)C)C(=O)N[C@H](C(=O)N[C@@H](CC(C)C)C(N)=O)[C@@H](C)O (H-RLYELLHGAGNHAAGILTL-NH2) |  |  | 15

Other lines, results leading:

EC50 [1] [nM] | EC50 [2] [nM] | Ratio EC50 [3] | Structure (SMILES)
610 | 1560 | 0.4 | CC[C@H](C)[C@H](NC(=O)CNC(=O)[C@H](C)NC(=O)[C@H](C)NC(=O)[C@H](Cc1cnc[nH]1)NC(=O)[C@H](CC(N)=O)NC(=O)CNC(=O)[C@H](C)NC(=O)CNC(=O)[C@@H](Cc1cnc[nH]1)NC(=O)[C@H](CC(C)C)NC(=O)[C@H](CC(C)C)NC(=O)[C@H](CCC(=O)O)NC(=O)[C@@H](N)Cc1ccc(O)cc1)C(=O)N[C@@H](CC(C)C)C(=O)N[C@H](C(=O)N[C@@H](CC(C)C)C(N)=O)[C@@H](C)O
1920 | 3070 | 0.6 | CC[C@H](C)[C@H](NC(=O)CNC(=O)[C@H](C)NC(=O)[C@H](C)NC(=O)[C@H](Cc1cnc[nH]1)NC(=O)[C@H](CC(N)=O)NC(=O)CNC(=O)[C@@H](C)NC(=O)CNC(=O)[C@H](Cc1cnc[nH]1)NC(=O)[C@H](CC(C)C)NC(=O)[C@H](CC(C)C)NC(=O)[C@H](CCC(=O)O)NC(=O)[C@@H](N)Cc1ccc(O)cc1)C(=O)N[C@@H](CC(C)C)C(=O)N[C@H](C(=O)N[C@@H](CC(C)C)C(N)=O)[C@@H](C)O
187 | 8.29 |  | CC[C@H](C)[C@H](NC(=O)CNC(=O)[C@H](C)NC(=O)[C@H](C)NC(=O)[C@H](Cc1cnc[nH]1)NC(=O)[C@H](CC(N)=O)NC(=O)CNC(=O)[C@H](C)NC(=O)CNC(=O)[C@H](Cc1cnc[nH]1)NC(=O)[C@H](CC(C)C)NC(=O)[C@H](CC(C)C)NC(=O)[C@H](CCC(=O)O)NC(=O)[C@@H](N)Cc1ccc(O)cc1)C(=O)N[C@@H](CC(C)C)C(=O)N[C@H](C(=O)N[C@@H](CC(C)C)C(N)=O)[C@@H](C)O
4820 | 1910 | 2.5 | CC[C@H](C)[C@H](NC(=O)CNC(=O)[C@H](C)NC(=O)[C@H](C)NC(=O)[C@H](Cc1cnc[nH]1)NC(=O)[C@H](CC(N)=O)NC(=O)CNC(=O)[C@H](C)NC(=O)CNC(=O)[C@H](Cc1cnc[nH]1)NC(=O)[C@H](CC(C)C)NC(=O)[C@H](CC(C)C)NC(=O)[C@H](CCC(=O)O)NC(=O)[C@H](C)N)C(=O)N[C@@H](CC(C)C)C(=O)N[C@H](C(=O)N[C@@H](CC(C)C)C(N)=O)[C@@H](C)O (H-AELLHGAGNHAAGILTL-NH2)
3250 | 1370 | 2.4 | CC[C@H](C)[C@H](NC(=O)CNC(=O)[C@H](C)NC(=O)[C@H](C)NC(=O)[C@H](Cc1cnc[nH]1)NC(=O)[C@H](CC(N)=O)NC(=O)CNC(=O)[C@H](C)NC(=O)CNC(=O)[C@H](Cc1cnc[nH]1)NC(=O)[C@H](CC(C)C)NC(=O)[C@H](CC(C)C)NC(=O)[C@H](CCC(=O)O)NC(=O)[C@@H]1CCCN1)C(=O)N[C@@H](CC(C)C)C(=O)N[C@H](C(=O)N[C@@H](CC(C)C)C(N)=O)[C@@H](C)O (H-PELLHGAGNHAAGILTL-NH2)
